According to ChEMBL document CHEMBL1126909, “Synthesis and pharmacological examination of benzofuran, indan, and tetralin analogues of 3,4-(methylenedioxy)amphetamine” (J Med Chem, 1993):

What was measured:
Format in all cases: functional
[1] = species: Rattus norvegicus; experiment: Inhibitory concentration against [3H]- 5-HT uptake in crude rat synaptosomes; details: Brain
Outline: (§1)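 Crude synaptosomes from male Sprague-Dawley rat tissue homogenised in ice-cold isotonic sucrose. Preincubated 5 min at 37 °C under aeration with pargyline (final 100 μM), then chilled. Tritiated transmitter added at 10 nM final and uptake run 5 min at 37 °C. Catecholamine buffer had 0.06 mM ascorbate. Filtered and counted by scintillation. 9–10 concentrations in triplicate, 3–4 experiments, four-parameter logistic fit for IC50 ± SEM.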

[2] = species: Rattus norvegicus; experiment: Inhibitory concentration against [3H]- NE uptake in crude rat synaptosomes; details: Brain; outline: as §1
[3] = species: Rattus norvegicus; experiment: Inhibitory concentration against [3H]- DA uptake in crude rat synaptosomes; details: Brain; outline: as §1
[4] = species: Rattus norvegicus; experiment: Tested for drug-discrimination stimulus effect in S-1c trained rats
Outline: (§2)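 Male Sprague-Dawley rats (175–200 g) held at about 80% of free-feeding weight were trained on two levers to tell (S)-1c·HCl 1.75 mg/kg from saline. Test drugs were given in 0.9% saline, ip, 30 min before sessions run under extinction. A session ended at 50 presses on one lever, or was scored disrupted if not done within 5 min. %SDL counts nondisrupted rats. ED50 and 95% CI were derived by Litchfield–Wilcoxon.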

[5] = system: Rattus norvegicus; experiment: Number of animals tested to that of number of animals disrupted in S-1c trained at 0.215 mg/kg; Number of animals tested=10
Outline: (§3)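 Drug-discrimination rats were male Sprague-Dawley, 175–200 g, kept at about 80% of free-feeding weight. They were trained against saline on (S)-1c·HCl 1.75 mg/kg, 3·HCl 1.71 mg/kg or (S)-amphetamine sulfate 1 mg/kg. Test drug was given ip in 0.9% saline at 1 mL/kg, 30 min before sessions run under extinction. A session ended at 50 presses on one lever; failing 50 presses within 5 min was scored as disrupted.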

[6] = system: Rattus norvegicus; experiment: Number of animals tested to that of number of animals disrupted in 3 trained at 0.108 mg/kg; Number of animals tested=8; outline: as §3
[7] = system: Rattus norvegicus; experiment: Number of animals tested to that of number of animals disrupted in 3 trained at 0.215 mg/kg; Number of animals tested=11; outline: as §3
[8] = system: Rattus norvegicus; experiment: Number of animals tested to that of number of animals disrupted in 3 trained at 0.429 mg/kg; Number of animals tested=12; outline: as §3
[9] = system: Rattus norvegicus; experiment: Number of animals tested to that of number of animals disrupted in 3 trained at 0.643 mg/kg; Number of animals tested=12; outline: as §3
[10] = system: Rattus norvegicus; experiment: Number of animals tested to that of number of animals disrupted in 3 trained at 0.857 mg/kg; Number of animals tested=11; outline: as §3
[11] = system: Rattus norvegicus; experiment: Number of animals tested to that of number of animals disrupted in S-1c trained at 0.643 mg/kg; Number of animals tested=10; outline: as §3
[12] = system: Rattus norvegicus; experiment: Number of animals tested to that of number of animals disrupted in S-1c trained at 0.857 mg/kg; Number of animals tested=10; outline: as §3
[13] = system: Rattus norvegicus; experiment: Number of animals tested to that of number of animals disrupted in 3 trained at 1.286 mg/kg; Number of animals tested=8; outline: as §3
[14] = system: Rattus norvegicus; experiment: Number of animals tested to that of number of animals disrupted in S-1c trained at 0.429 mg/kg; Number of animals tested=11; outline: as §3
[15] = system: Rattus norvegicus; experiment: Tested for drug-discrimination stimulus effect at 0.215 mg/kg; 0.31-0.74
[16] = system: Rattus norvegicus; experiment: Tested for drug-discrimination stimulus effect at 0.429 mg/kg; 0.24-0.57; outline: as §2
[17] = species: Rattus norvegicus; experiment: Inhibitory concentration against [3H]- DA uptake, p<0.0001
[18] = system: Rattus norvegicus; experiment: Percentage of nondisrupted animals selecting drug liver in 3 trained at 0.429 mg/kg; SDL
Outline: (§4)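 Rats and training are as above: male Sprague-Dawley, food-restricted, with training doses per drug group. Test drug was given ip in saline 30 min before extinction sessions. %SDL is the share of nondisrupted rats reaching 50 presses on the drug lever. A rat not completing 50 presses in 5 min was scored as disrupted.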

[19] = system: Rattus norvegicus; experiment: Percentage of nondisrupted animals selecting drug liver in 3 trained at 0.643 mg/kg; SDL; outline: as §4
[20] = system: Rattus norvegicus; experiment: Percentage of nondisrupted animals selecting drug liver in 3 trained at 1.286 mg/kg; SDL; outline: as §4
[21] = system: Rattus norvegicus; experiment: Percentage of nondisrupted animals selecting drug liver in S-1c trained at 0.215 mg/kg; SDL; outline: as §4
[22] = system: Rattus norvegicus; experiment: Percentage of nondisrupted animals selecting drug liver in S-1c trained at 0.429 mg/kg; SDL
[23] = system: Rattus norvegicus; experiment: Percentage of nondisrupted animals selecting drug liver in S-1c trained at 0.643 mg/kg; SDL
[24] = system: Rattus norvegicus; experiment: Percentage of nondisrupted animals selecting drug liver in S-1c trained at 0.857 mg/kg; SDL
[25] = system: Rattus norvegicus; experiment: Percentage of nondisrupted animals selecting drug liver in 3 trained at 0.108 mg/kg; SDL; outline: as §4
[26] = system: Rattus norvegicus; experiment: Percentage of nondisrupted animals selecting drug liver in 3 trained at 0.215 mg/kg; SDL; outline: as §4
[27] = system: Rattus norvegicus; experiment: Percentage of nondisrupted animals selecting drug liver in 3 trained at 0.857 mg/kg; SDL; outline: as §4

With `CC(N)Cc1ccc2c(c1)OCO2` (centres undefined) [TENAMFETAMINE] the IC50 [1] was 369 nM, the IC50 [2] was 629 nM and the IC50 [3] was 1360 nM.

`CCC(Cc1ccc2c(c1)OCO2)NC` (centres undefined) gave an ED50 [4] of 0.79 mg/kg.

Work on `CC(N)Cc1ccc2c(c1)CCO2` (centres undefined) yielded an Activity [5] of 2, an Activity [6] of 3 and an Activity [7] of 8. For the same molecule, the Activity [8] was 6, the Activity [9] was 4 and the Activity [10] was 4. It also gave an Activity [11] of 3, an Activity [12] of 4 and an Activity [13] of 5. For the same molecule, the Activity [14] was 5, the ED50 [15] was 0.48 mg/kg and the ED50 [16] was 0.37 mg/kg. For the same molecule, the IC50 [1] was 130 nM, the IC50 [17] was 7090 nM and the IC50 [2] was 3240 nM. It also gave an SDL [18] of 50%, an SDL [19] of 75% and an SDL [20] of 100%. The SDL [21] was 25%, the SDL [22] was 50% and the SDL [23] was 71%. The SDL [24] was 100%, the SDL [25] was 0% and the SDL [26] was 33%. The SDL [27] was 86%.
